A selection: hits, their analogues and other compounds. The true share with any hit is near 1%.
HMGR II inh = blocks class II HMG-CoA reductase of Enterococcus faecalis | purified E. faecalis HMGR, NADPH absorbance 340 nm kinetic | inhibition, % at 10 µM | hit rate 0.41% among 190,000 | AID 1066;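 active = inhibition above a set limit, the median over all tested compounds plus 3 SD, cut at about 9.5% in these data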;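 note: enzyme runs in reverse so mevalonate oxidation gives rising NADPH absorbance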
TNF necrop inh = inhibitors of TNF-alpha induced necroptosis in Jurkat FADD-/- cells. hit rate 0.068% among 220,000. Jurkat FADD-/- TNF necroptosis rescue, ATP luminescence, 24 h; 0 = TNF only, 100 = no-TNF cells. activation (protection from cell death), % at 10 µM;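 active = activation, meaning protection from cell death, of at least 50% relative to plate controls; inactive = activation below 50%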;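 note: necroptosis triggered by 40 ng/mL TNF-alpha added together with compound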
zVAD death inh = blocks zVAD induced death of L929 cells; L929 zVAD necroptosis rescue, ATP luminescence, 24 h; with zVAD 60 µM; viability rescue, % at 10 µM; hit rate 0.38% among 220,000;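 active = activation, scaled between plate controls, above about 75%, limit read from the data; inactive = activation under that limit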
PERK inhibitor = human PERK inhibition, primary cell-based screen. inhibition, % at 5.6 µM. Q9NZJ5. CHO PERK-DD fusion, SEAP luminescence translation reporter. hit rate 0.17% among 220,000;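 active = inhibition above the mean inhibition of all tested compounds plus 3 SD, set separately per screening campaign, cut at about 2.9% in these data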;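 note: PERK kinase domain activated by AP20187 dimerizer at 100 nM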
Rad51 HR inh = blocks human Rad51 in homologous recombination | AID 1385 | Q06609 | hRad51 DNA strand exchange, fluorescence dequenching | inhibition, % at 10 µM | hit rate 0.085% among 200,000;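 active = inhibition above 40% at the single screening dose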
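Assay system: Human Rad51 nucleoprotein filaments preassembled on unlabelled ssDNA | Reagent: Donor/quencher-labelled 47-bp dsDNA substrate | Doses: One concentration, 10 µM final | Times: 37 °C 15-min filament assembly, 30-min compound preincubation, 15-min exchange | Technique: Fluorescein emission 520 nm, excitation 485 nm | Benchmarks: Plate control and blank wells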
Large screens that a line does not name were inactive.

O=C(Cn1nc(-c2cccc(Cl)c2)ccc1=O)Nc1ccc(C(=O)NC2CC2)cc1	none
Cc1nnc(Sc2cc(C(=O)NCc3ccco3)c3ccccc3n2)s1	zVAD death inh 97
O=C(c1ccco1)[C@@H]1[C@@H]2C(=O)N(c3ccc(F)cc3)C(=O)[C@@H]2C2c3ccccc3C=CN21 (some centres undefined)	PERK inhibitor 3.0
Cc1oc(-c2cccc(Br)c2)[n+]([O-])c1C	none
CCOc1ccc(C(=O)NCC2CCCO2)cc1OCC (centres undefined)	HMGR II inh 13
CN(Cc1cccs1)C(=O)c1ccc(S(=O)(=O)NCc2ccco2)cc1	Rad51 HR inh 44 (no result: HMGR II inh)
NNc1nc2c(Cl)ccc(Cl)c2s1	HMGR II inh 19
CCN(CC)S(=O)(=O)c1cccc(N=Nc2c(O)c3ccccc3oc2=O)c1	none (no result: HMGR II inh)
CCOC(=O)CSc1nc(C)c2cc(C)c(C)cc2n1	HMGR II inh 13
N#CC1(c2ccc(NC(=O)c3ccccc3)cc2)CCCC1	HMGR II inh 13
CC(C)CCN(C(=O)Cc1ccc(Cl)c(Cl)c1)c1c(N)n(Cc2ccccc2)c(=O)[nH]c1=O	none
O=C(NC(=S)N(CC1CCC1)CC1CCCO1)c1cccc([N+](=O)[O-])c1 (centres undefined)	HMGR II inh 13.7
Cc1c(O)ccc2c3c(c(=O)oc12)CCCC3	PERK inhibitor 3.7
CCc1cccc(C)c1NC(=O)CO/N=C(\N)CC(=O)NC1CCCCC1	HMGR II inh 11
CCOc1ccc(S(=O)(=O)N(C)CCO)cc1-c1nc2c(C(C)(C)C)nn(C)c2c(=O)[nH]1	HMGR II inh 24.9 (no result: Rad51 HR inh)
O=C1NC(c2ccncc2)C(C(=O)c2cccs2)C(O)(C(F)(F)F)N1 (centres undefined)	PERK inhibitor 3.0
O=C1Nc2cccnc2Sc2ccccc21	none
COC(=O)c1c(NC(=S)Nc2ccc(C(=O)N3CCOCC3)cc2)sc2c1CCC2	PERK inhibitor 3.0
COc1ccc(NC(=O)COC(=O)c2ccc(Cl)c(S(N)(=O)=O)c2)c([N+](=O)[O-])c1	none (no result: HMGR II inh, Rad51 HR inh)
O=C(CCCN1C(=O)/C(=C\c2cccs2)SC1=S)NNC(=O)c1ccncc1	none
COc1cccc(CNCCSc2nnnn2C)c1	none
Cc1ccc(S(=O)(=O)NCCc2cccs2)cc1	none (no result: HMGR II inh)
O=C1/C(=C/c2cccc(Br)c2)SC(=S)N1/N=C/c1cc([N+](=O)[O-])ccc1O	none (no result: HMGR II inh)
O=C1C(=O)N(CC2CCCO2)C(c2ccco2)/C1=C(/O)c1ccc(F)cc1 (centres undefined)	none
CC1(C)CC(C)(c2ccc(O)cc2O)N(c2ccc3ccccc3c2)C(=S)N1 (centres undefined)	none
Cc1cc(C)nc(SCNC(=O)c2ccccc2)n1	HMGR II inh 11
COc1ccc(OC)c(-n2c(=S)[nH]c3c(sc(=S)n3-c3ccccc3)c2=O)c1	none
CCOc1ccc(S(=O)(=O)N(C)C)cc1-c1nc2c(C(C)(C)C)nn(C)c2c(=O)[nH]1	none
O=c1oc(-c2ccc(Cl)c(Cl)c2)nn1-c1ccc(C(F)(F)F)cn1	none (no result: HMGR II inh)
CCOC(=O)c1ccc(NC(=O)C(C)Sc2nc(O)c(-c3ccccc3)c(=O)[nH]2)cc1 (centres undefined)	none
Cc1nnc(Sc2cc(C(=O)NC3CC3)c3ccccc3n2)s1	none (no result: HMGR II inh)
Cc1nc2ccccc2n1CC(O)COc1ccccc1Cl (centres undefined)	HMGR II inh 11
CCCN1C(=O)N(c2cccc(C)c2)C(C)(O)CC1(C)C (centres undefined)	none (no result: HMGR II inh)
O=C(NC(NC(=S)Nc1ccccc1C(=O)O)C(Cl)(Cl)Cl)c1ccccc1 (centres undefined)	HMGR II inh 17
CCn1nnc(NC(=O)c2cccc(-c3cc4ccccc4oc3=O)c2)n1	Rad51 HR inh 51
CC(C)CNC(=O)c1cnn2c(C(F)(F)F)cc(C(F)(F)F)nc12	none (no result: HMGR II inh)
O=C(Nc1ncc(Cc2ccccc2)s1)c1cccs1	zVAD death inh 83
CCC1Oc2ccccc2N(CC(=O)NCc2ccco2)C1=O (centres undefined)	HMGR II inh 41
c1ccc(-c2nnsc2-c2nc3ccccc3[nH]2)cc1	HMGR II inh 12
CCC(CO)NCc1sccc1C (centres undefined)	HMGR II inh 10
COc1ccc(C(=O)NCC2CCCO2)cc1OC (centres undefined)	none (no result: HMGR II inh)
c1ccc(-c2nnsc2-c2ncc[nH]2)cc1	none
Cc1ccccc1CO/N=C/c1[nH]ncc1Br	PERK inhibitor 3.5 (no result: HMGR II inh)
